Measurements from ChEMBL document CHEMBL5032499, “A Druglike Small Molecule that Targets r(CCUG) Repeats in Myotonic Dystrophy Type 2 Facilitates Degradation by RNA Quality Control Pathways” (J Med Chem, 2021).
The source made the active and inactive calls. The calls are words filed in the database; no cut-off is given here.

Experiments:
Fibroblast [1] = assay: Effect on IR exon 11 exclusion in wild type human fibroblast at 0.2 to 5 uM by RT-qPCR analysis; assay type: functional, tissue-based; conditions: dose 0.2-5 µM
Fibroblast [2] = assay: Cytotoxicity against DM2 patient derived fibroblast assessed as cell viability at 5 uM incubated for 48 hrs by Cell Titre-Glo assay; assay type: cell-based; conditions: human
Procedure, shortened: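 DM2 patient-derived fibroblasts were grown in high-glucose DMEM with 20% FBS at 37 °C, 5% CO2. After 48 h of compound treatment, viability was read as CellTiter-Glo luminescence after 10 min at room temperature (n = 6 replicates, one independent experiment).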

[3] = Induction of disruption of r(CCUG)12-MBNL1 complex (unknown origin) incubated for 15 mins by TR-FRET assay; set-up: species or system Homo sapiens
Procedure, shortened: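 Biotinylated r(CCUG)12 was folded at 60 °C for 5 min in 20 mM HEPES pH 7.5, 110 mM KCl, 10 mM NaCl. It was then brought to assay buffer (plus 2 mM MgCl2, 2 mM CaCl2, 5 mM DTT, 0.1% BSA, 0.5% Tween-20) and preincubated 15 min with MBNL1-His6 (final 80 nM RNA, 60 nM protein). Compound was added for 15 min, then streptavidin-XL665 (40 nM) and anti-His6-Tb (0.44 ng/μL) for 30 min at room temperature. TR-FRET 545/665 ratios were read; IC50 was taken from dose-response fits.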

Fibroblast [4] = assay: Inhibition of r(CCUG)12-MBNL1 complex formation in DM2-patient derived fibroblast assessed as reduction in complex in nuclear foci per cell at 5 uM by immunofluorescence imaging analysis; assay type: tissue-based; conditions: Homo sapiens
[5] = Binding affinity to r(CCUG)12 (unknown origin) assessed as apparent dissociation constant incubated for 30 mins by microscale thermophoresis; set-up: species or system Homo sapiens; conditions: read-out: Kd(app)
Procedure, shortened: (§1)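 Microscale thermophoresis with Cy5-labeled RNA (5 nM) folded in 8 mM Na2HPO4 pH 7.0, 185 mM NaCl, 1 mM EDTA at 60 °C for 5 min, then slowly cooled. The RNA was added to 1:1 serial compound dilutions in the same buffer, giving 0.05% Tween-20 final, and held 30 min at room temperature. Kd was fit to a quadratic binding equation; values are the mean of two independent experiments.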

Homo sapiens [6] = species on record: Homo sapiens; assay: Inhibition of r(CCUG)12-MBNL1 complex formation (unknown origin) assessed as rescue of IR exon 11 splicing defect at 1 uM by RT-PCR analysis; set-up: scale not given: the % may be the effect or the level left
Procedure, shortened: (§2)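 DM2 patient fibroblasts were treated at ~40% confluency for 48 h. About 1 μg of total RNA was reverse transcribed, and IR exon 11 was PCR-amplified for 35 cycles (95 °C/58 °C/72 °C). Products were resolved on 2% agarose stained with ethidium bromide and quantified by densitometry. Percent rescue was calculated as (DM2 untreated − treated exclusion)/(DM2 untreated − WT exclusion) × 100.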

Fibroblast [7] = assay: Effect on CNBP mature mRNA level in wild type human fibroblast at 0.2 to 5 uM by RT-qPCR analysis; assay type: functional, tissue-based; conditions: dose 0.2-5 µM
Procedure, shortened: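 Wild-type GM07492 fibroblasts were grown in MEM with 10% FBS. They were treated at 40% confluency for 48 h, and total RNA was extracted. Transcript level was measured by RT-qPCR normalized to GAPDH (n = 6 per concentration, 2 independent experiments).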

Fibroblast [8] = assay: Effect on CNBP mature mRNA level in DM2 patient derived fibroblast at 0.2 to 5 uM by RT-qPCR analysis; assay type: functional, tissue-based; conditions: Homo sapiens, dose 0.2-5 µM
Procedure, shortened: (§3)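 DM2 patient fibroblasts (DMEM, 20% FBS) were treated at 40% confluency for 48 h. Total RNA was then extracted and transcript levels were measured by RT-qPCR, normalized to GAPDH (n = 6 replicates per concentration, 2 independent experiments).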

Homo sapiens [9] = species on record: Homo sapiens; assay: Inhibition of r(CCUG)12-MBNL1 complex formation (unknown origin) assessed as rescue of IR exon 11 splicing defect at 5 uM by RT-PCR analysis; set-up: scale not given: the % may be the effect or the level left; procedure, shortened: as §2
[10] = Binding affinity to Base-paired RNA (unknown origin) assessed as dissociation constant incubated for 30 mins by microscale thermophoresis; set-up: species or system Homo sapiens; procedure, shortened: as §1
Fibroblast [11] = assay: Effect on MAP4K4 exon 22a splicing in DM2-patient derived fibroblast; assay type: tissue-based; conditions: Homo sapiens
Fibroblast [12] = assay: Reduction in CNBP intron 1 level in DM2 patient derived fibroblast at 5 uM by RT-qPCR analysis; assay type: functional, tissue-based; conditions: Homo sapiens; procedure, shortened: as §3
Fibroblast [13] = assay: Reduction in CNBP intron 1 level in DM2 patient derived fibroblast at 1 uM by RT-qPCR analysis; assay type: functional, tissue-based; conditions: Homo sapiens; procedure, shortened: as §3

IC50 [3]: 2000 nM | Kd [5]: 192 nM | Activity (Homo sapiens [6]): 33% | Activity (Homo sapiens [9]): 30% | Kd [10]: > 20000 nM
SMILES: Cc1ccc2nc(Nc3ccc4nc(C)sc4c3)nc(NCCCO)c2c1
Activity (Fibroblast [1]): inactive | Activity (Fibroblast [2]): Non-Toxic | inhibition (Fibroblast [4]): 30% | Activity (Fibroblast [7]): inactive | Activity (Fibroblast [8]): inactive | Activity (Fibroblast [11]): inactive | Activity (Fibroblast [12]): Active | Activity (Fibroblast [13]): Active
